# Jurkat viability: cytotoxic compounds reducing Jurkat cell viability | Jurkat E6.1 viability, ATP luminescence, 48 h | inhibition, % at 4 µM | actives 1.2% (n = 56,000) | AID 463;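 active = inhibition above the mean inhibition of all tested compounds plus 3 SD, cut at about 28% in these data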
# PTK2B oligo ant: antagonists of human Pyk2 oligomerization | Q14289 | Q293 cells, Pyk2 FERM NanoBiT luminescence; stronger effect = lower value | z-score (the deposit names both 25 µM and 10 µM) | actives 0.83% (n = 99,000);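 active = Z-score of -3 or lower, scaled per plate to the spread of control and sample wells; inactive = z-score above -3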;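 also: negative z-score means lost luminescence so less FERM oligomerization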
# Target sequence (Q14289 whole entry, looked up): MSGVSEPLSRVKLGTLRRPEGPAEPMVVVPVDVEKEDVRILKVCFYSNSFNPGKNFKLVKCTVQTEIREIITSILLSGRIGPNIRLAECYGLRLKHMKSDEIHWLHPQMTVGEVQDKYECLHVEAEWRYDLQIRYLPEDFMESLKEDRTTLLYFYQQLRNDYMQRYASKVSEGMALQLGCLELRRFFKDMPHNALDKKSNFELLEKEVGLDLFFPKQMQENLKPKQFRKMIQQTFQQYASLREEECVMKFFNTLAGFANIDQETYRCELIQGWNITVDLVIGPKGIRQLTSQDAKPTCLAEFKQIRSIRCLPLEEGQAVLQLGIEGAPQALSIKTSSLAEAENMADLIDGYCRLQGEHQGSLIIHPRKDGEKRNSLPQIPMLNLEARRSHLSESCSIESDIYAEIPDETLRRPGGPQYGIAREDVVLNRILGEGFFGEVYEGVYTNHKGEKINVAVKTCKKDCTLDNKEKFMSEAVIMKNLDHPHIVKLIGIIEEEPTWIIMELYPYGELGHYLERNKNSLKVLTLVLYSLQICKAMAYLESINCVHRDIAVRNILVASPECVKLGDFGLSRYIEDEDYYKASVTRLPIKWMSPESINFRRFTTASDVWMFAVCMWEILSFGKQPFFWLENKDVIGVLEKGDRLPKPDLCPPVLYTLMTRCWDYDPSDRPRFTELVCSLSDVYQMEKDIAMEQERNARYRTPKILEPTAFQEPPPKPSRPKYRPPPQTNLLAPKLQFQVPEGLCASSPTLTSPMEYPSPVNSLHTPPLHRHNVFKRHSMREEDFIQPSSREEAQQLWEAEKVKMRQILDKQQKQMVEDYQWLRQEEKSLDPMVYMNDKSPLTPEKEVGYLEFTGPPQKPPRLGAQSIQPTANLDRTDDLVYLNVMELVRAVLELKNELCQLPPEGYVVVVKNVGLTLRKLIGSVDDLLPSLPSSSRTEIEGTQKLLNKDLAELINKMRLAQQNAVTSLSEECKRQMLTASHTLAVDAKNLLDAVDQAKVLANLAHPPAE
# HUVEC prolif 384: human endothelial cell proliferation inhibition; HUVEC proliferation, CellTiter-Glo luminescence, 72 h; stronger effect = lower value; viability, % at 10 µM (by protocol); actives 1.1% (n = 86,000); AID 648;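 active = viability at or below 30%; inactive = viability above 30%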;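 also: 100% = median luminescence of DMSO-only cell control wells on each plate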
# Lung fibro prol: blocks proliferation of human lung fibroblasts | LL 47 human lung fibroblast viability, ATP luminescence; stronger effect = lower value | AID 719 | actives 1.1% (n = 85,000) | viability, % at 10 µM;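 active = viability at or below 50% in the single dose screen; inactive = viability above 50%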;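 also: compound exposure lasted 72 h before the ATP readout; 100% = median luminescence of untreated cell-only wells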
#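 Material: human LL 47 lung fibroblast cells; quantity: 1,150 cells/well; medium: IMEM plus 15% FBS; doses: 0.1% DMSO in all compound wells; timing: overnight attachment after seeding, then 72 h compound exposure at 37 °C; detection: CellTiter-Glo luminescence; measure: % viability of median cell-only signal; controls: cell-only wells, no compound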
# H69AR growth 86K: blocks growth of human H69AR lung tumor cells. H69AR lung tumor viability, ATP luminescence, 72 h; stronger effect = lower value. viability, % at 10 µM. actives 6% (n = 85,000);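 active = viability at or below 40%; inactive = viability above 40%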;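 also: multidrug resistant small cell line overexpressing MRP-1 efflux transporter; 100% = mean luminescence of untreated control wells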
# F-actin modifier: cytoskeleton assembly modification | HUVEC TNFa F-actin phalloidin imaging, high content | actives 0.18% (n = 91,000) | AID 836 | inhibition, % at 2 µM;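 active = inhibition above the batch mean plus 3 SD and confirmed as a hit by visual image inspection, cut at about 30% in these data, passing the limit was not always enough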
# * = called active by the depositor; nt = no result shown. Most compounds without a hit are left out; they make up all but 6% or so of the library.
SMILES,Jurkat viability,PTK2B oligo ant,HUVEC prolif 384,Lung fibro prol,H69AR growth 86K,F-actin modifier
COc1cc(/C=C/c2ccc3cccc(OC)c3n2)c(OC(C)=O)c([N+](=O)[O-])c1,nt,-1.4,15*,94,6.1*,-2
COc1ccc(S(=O)(=O)N2CCCN(CC(=O)Nc3ccc(OC)c(Cl)c3)CC2)cc1,2,0.35,98,103,2.1*,-7
Cc1ccc(N(C(=O)Cn2nnc(-c3ccc(F)cc3)n2)C(CC(C)C)C(=O)NCC2CCCO2)cc1 (centres undefined),nt,-0.33,nt,nt,nt,-3
COC(=O)C(C(=O)OC)C(C)C(C(=O)OC)C(=O)OC,nt,-0.62,86,99,97,5
Cc1ccc(Cl)cc1N1CCN(C(=O)C2CCN(S(=O)(=O)c3c(C)nn(C)c3C)CC2)CC1,7,0.19,63,90,25*,12
COC(=O)C1=CN(CC2CCCO2)C=C(C(=O)OC)C1c1ccccc1C(F)(F)F (centres undefined),nt,-0.19,111,101,37*,18
COc1ccc(OC)c(-n2nnnc2SCC(=O)O)c1,nt,0.54,98,93,105,2
Clc1cccc(-c2nc(NCc3cccnc3)c3ccccc3n2)c1,nt,-3.7*,nt,nt,nt,4
COc1ccc(-n2c(SCC(=O)N3CCCC3)nc3c([nH]c4ccccc43)c2=O)cc1,2,nt,82,93,78,nt
CCc1ccc2oc(-c3cc(N)ccc3O)nc2c1,0,-0.5,82,68,32*,-6
Cc1ccc(C)c2[nH]c(=O)c(CN(CCN3CCCC3)C(=O)Nc3cccc(Cl)c3)cc12,51*,2.3,21*,28*,0.6*,-8
C=CCNCCCCOc1ccc(C)cc1[N+](=O)[O-],nt,0.71,nt,nt,nt,-13
Cc1ccc(C(=O)c2ccc(O)cc2)cc1C,0,-0.02,nt,nt,nt,nt
c1ccc(CN2CCN(c3ncnc4c3[nH]c3ccccc34)CC2)cc1,nt,-2.6,44,72,46,-4
Fc1ccc(C(c2ccc(F)cc2)N2CCN(C/C=C/c3ccccc3)CC2)cc1,nt,nt,108,99,73,nt
Cc1ccc(S(=O)(=O)NNC(=O)C2Cc3c(ccc4ccccc34)O2)cc1 (centres undefined),nt,1.4,nt,nt,nt,28
CCOC(=O)c1nnc(-c2ccc(C)cc2)nc1Sc1ccc(Cl)cc1,nt,1.1,69,74,3.3*,-2
Cc1ccc2nc3c(cc(C#N)c(=O)n3CC3CCCO3)c(=O)n2c1 (centres undefined),-7,nt,49,88,70,nt
COCCOC(=O)c1c(C)oc2ccc(O)c(CN3CCC(C)CC3)c12,-5,2.5,92,95,87,nt
CN(C)c1ccc(/C=N/NC(=O)CN(c2cccc(Cl)c2)S(C)(=O)=O)cc1Br,nt,-2.6,nt,nt,nt,-3
COC(=O)c1nc2n(n1)C(c1cc(OC)ccc1OC)C(C(=O)OC1CCCCC1)=C(C)N2 (centres undefined),nt,-0.99,nt,nt,nt,3
Cc1nn(C)c(C)c1S(=O)(=O)N1CCCC(C(=O)NCC2COc3ccccc3O2)C1 (centres undefined),5,nt,108,98,93,14
O=C(c1cc2c(s1)-c1ccccc1S(=O)(=O)C2)N1CCN(Cc2ccccc2)CC1,nt,nt,nt,nt,nt,4
CCOC(=O)c1nn(-c2ccccc2)c(C#N)c1NC(=O)c1nn(CC)cc1Br,10,-3.5*,85,96,69,-5
CCC(C)n1c(SCC(=O)Nc2cc(C)on2)nc2ccccc2c1=O (centres undefined),nt,-1.7,80,97,26*,-6
SMILES,Jurkat viability,PTK2B oligo ant,HUVEC prolif 384,Lung fibro prol,H69AR growth 86K,F-actin modifier
Nc1ccc(C(=O)c2ccc3c(c2)OCCO3)cc1N,-4,-0.13,98,96,36*,-2
Cc1cc2c(N=O)c(NO)ccc2[nH]1,75*,0.49,60,1.9*,nt,-6
CCCCCCc1nc2ccccc2c(=O)n1NC(=O)c1c(O)c2cccc3c2n(c1=O)CC3,nt,nt,111,99,36*,-5
COc1cc2[nH]c3c(N4CCN(c5ccc(Cl)cc5)CC4)ncnc3c2cc1OC,12,-3.2*,50,77,6.9*,-19
CCOC(=O)c1nnc(-c2ccccc2)nc1Sc1c(Cl)cccc1Cl,nt,0.55,68,89,1.9*,-13
CC1CCc2c(sc3nc(SCC(=O)NCc4ccco4)nc(N)c23)C1 (centres undefined),13,-0.6,65,85,35*,-14
CCCc1nc(SCC(=O)N2CCCC2)c2ccccc2n1,-4,0.63,82,93,38*,19
Cc1ccc(-c2csc3ncnc(Sc4nnc(CN5CCCCCC5=O)o4)c23)cc1,71*,-2.9,61,31*,-0.2*,36
O=C(NC1CC1)c1cc2c(s1)-c1ccccc1OC2,38*,nt,80,96,90,-3
CCCc1nc(SCC(=O)Nc2cc(C)on2)c2ccccc2n1,0,0.15,84,84,32*,-36
C/C(=N/NS(=O)(=O)c1ccc(Cl)cc1)c1cccc(NC(=O)c2ccc(Cl)cc2Cl)c1,nt,1.5,nt,nt,nt,-12
CCCn1c(C)nc2c(c1=O)c1nc3ccccc3nc1n2CCC1=CCCCC1,7,0.57,73,86,13*,-9
Brc1cccc(-c2nnc(-c3ccccc3)o2)c1,-3,-2,92,103,80,21
CC(=O)c1cc2c(cc1NS(=O)(=O)c1ccccc1)OCO2,nt,-0.14,80,84,82,4
Cc1cc(OCC(=O)NC(C)C)cc(C)c1Cl,nt,1.7,105,102,92,-3
Cc1cc(C)n(CC(O)Cn2c3ccccc3c3ccccc32)c(=O)n1 (centres undefined),0,0.87,100,102,106,-16
COc1cc(C(=O)N2CCN(c3cccc(C)c3C)CC2)cc(OC)c1OC,94*,nt,nt,nt,nt,5
COc1cccc(C(=O)COC(=O)C(C)N2C(=O)C3C4C=CC(C4)C3C2=O)c1 (centres undefined),nt,-0.08,102,95,92,1
O=C(NCc1cccnc1)C1c2ccccc2C(=O)N1Cc1ccco1 (centres undefined),-8,0.65,91,98,98,15
N#Cc1c(NC(=O)c2ccccc2)sc2c1CCC2,nt,0.29,55,84,21*,-4
CC1CN(C(=O)Nc2ccc3snnc3c2)c2ccccc21 (centres undefined),-1,nt,86,110,88,nt
COC(=O)C1=C(C)NC2=C(C(=O)CC(C)(C)C2)C1c1cn(Cc2ccc(Br)cc2)nc1-c1ccccc1 (centres undefined),nt,-3.3*,nt,nt,nt,11
Cc1nnc(Sc2c(N)n(C)c(=O)n(C)c2=O)s1,nt,1.6,95,98,100,2
CN1Cc2cc(C(=O)c3ccccc3O)cnc2NC1=O,nt,-0.98,90,84,25*,-15
